In brackets after ≈: the same amount, converted by molar mass.
Key:
Format in all cases: functional
Staphylococcus aureus [1] = test: Antibacterial activity against wild type Staphylococcus aureus RN4220
Staphylococcus aureus [2] = test: Antibacterial activity against Staphylococcus aureus RN4220 with rplC D159Y mutation
Summary of the method: (§1)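 Spontaneous first-step mutants of S. aureus RN4220. An overnight brain heart infusion culture was plated on LB agar with 1.0 µg/ml tiamulin. Colonies were patched to drug-free LB for 16 h at 37°C, then replica plated on LB agar with 1, 5, 10 and 20 µg/ml tiamulin. The rplC (L3) mutation was identified by colony PCR and sequencing.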

Staphylococcus aureus [3] = test: Antibacterial activity against Staphylococcus aureus RN4220 with rplC G155R mutation; summary of the method: as §1
Staphylococcus aureus [4] = test: Antibacterial activity against Staphylococcus aureus RN4220 with rplC S158L mutation; summary of the method: as §1
Staphylococcus aureus [5] = test: Antibacterial activity against Staphylococcus aureus RN4220 with rplC G152D mutation; summary of the method: as §1
Staphylococcus aureus [6] = test: Antibacterial activity against Staphylococcus aureus RN4220 with rplC G152D and D159Y mutation
Summary of the method: (§2)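 Second-step mutants came from the first-step L3 G152D RN4220 mutant. An overnight culture (2 x 10^9 CFU total) was plated on LB agar with 10 µg/ml tiamulin. Colonies were recultured on 10 µg/ml tiamulin to confirm resistance. L3 was sequenced after colony PCR.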

Staphylococcus aureus [7] = test: Antibacterial activity against Staphylococcus aureus RN4220 with rplC G152D and G155R mutation; summary of the method: as §2
Staphylococcus aureus [8] = test: Antibacterial activity against Staphylococcus aureus RN4220 with rplC G152D, D159Y and G144R mutation
Summary of the method: (§3)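 Third-step mutants: second-step mutants were plated on five other pleuromutilins, each at 2 times its own MIC. Colonies appearing after extended incubation were replated at the selective concentration to confirm resistance. L3 was sequenced by colony PCR. These isolates grow very slowly; colonies form on blood agar only after more than 72 h.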

Staphylococcus aureus [9] = test: Antibacterial activity against Staphylococcus aureus RN4220 with rplC G152D, D159Y and G155R mutation; summary of the method: as §3
Staphylococcus aureus [10] = test: Antibacterial activity against Staphylococcus aureus RN4220 with rplC G152D, D159Y, G155R and H134N mutation; summary of the method: as §3
Staphylococcus aureus [11] = test: Antibacterial activity against Staphylococcus aureus RN4220 with rplC G152D, D159Y, G155R and A150T mutation; summary of the method: as §3
Staphylococcus aureus [12] = test: Antibacterial activity against Staphylococcus aureus 2A1-1 with rplC G152D, D159Y and unmapped mutation; summary of the method: as §3
Staphylococcus aureus [13] = test: Antibacterial activity against Staphylococcus aureus 2A1-7 with rplC G152D, D159Y and unmapped mutation; summary of the method: as §3
Staphylococcus aureus [14] = test: Antibacterial activity against Staphylococcus aureus 2A1-8 with rplC G152D, D159Y and unmapped mutation; summary of the method: as §3
Staphylococcus aureus [15] = test: Antibacterial activity against Staphylococcus aureus 2A1-1 fast1 with rplC D159Y and unmapped mutation
Summary of the method: (§4)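 Fast-growing variants of slow third-step mutants. Single colonies were streaked on unsupplemented LB agar and held more than 3 days at 37°C. At least 2 fast-growing colonies per mutant were purified on LB agar, then taken for MIC testing and sequencing.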

Staphylococcus aureus [16] = test: Antibacterial activity against Staphylococcus aureus 2A1-1 fast2 with rplC D159Y and unmapped mutation; summary of the method: as §4
Staphylococcus aureus [17] = test: Antibacterial activity against Staphylococcus aureus 2A1-7 fast1 with rplC D159Y and unmapped mutation; summary of the method: as §4
Staphylococcus aureus [18] = test: Antibacterial activity against Staphylococcus aureus 2A1-7 fast2 with rplC D159Y and unmapped mutation; summary of the method: as §4

SMILES | MIC (Staphylococcus aureus [1]) | MIC (Staphylococcus aureus [2]) | MIC (Staphylococcus aureus [3]) | MIC (Staphylococcus aureus [4]) | MIC (Staphylococcus aureus [5]) | MIC (Staphylococcus aureus [6]) | MIC (Staphylococcus aureus [7]) | MIC (Staphylococcus aureus [8]) | MIC (Staphylococcus aureus [9]) | MIC (Staphylococcus aureus [10]) | MIC (Staphylococcus aureus [11]) | MIC (Staphylococcus aureus [12]) | MIC (Staphylococcus aureus [13]) | MIC (Staphylococcus aureus [14]) | MIC (Staphylococcus aureus [15]) | MIC (Staphylococcus aureus [16]) | MIC (Staphylococcus aureus [17]) | MIC (Staphylococcus aureus [18])
C=C[C@]1(C)C[C@@H](OC(=O)CSCCN(CC)CC)[C@]2(C)[C@H](C)CC[C@]3(CCC(=O)[C@H]32)[C@@H](C)[C@@H]1O [TIAMULIN] | 0.25 µg/mL (≈ 0.506 µM) | 4 µg/mL (≈ 8.1 µM) | 4 µg/mL (≈ 8.1 µM) | 2 µg/mL (≈ 4.05 µM) | 4 µg/mL (≈ 8.1 µM) | 16 µg/mL (≈ 32.4 µM) | 16 µg/mL (≈ 32.4 µM) | 32 µg/mL (≈ 64.8 µM) | > 64 µg/mL | 2 µg/mL (≈ 4.05 µM) | 4 µg/mL (≈ 8.1 µM) | 64 µg/mL (≈ 130 µM) | 64 µg/mL (≈ 130 µM) | 32 µg/mL (≈ 64.8 µM) | 2 µg/mL (≈ 4.05 µM) | 2 µg/mL (≈ 4.05 µM) | 2 µg/mL (≈ 4.05 µM) | 2 µg/mL (≈ 4.05 µM)
CN(C)[C@@H]1C(O)=C(C(N)=O)C(=O)[C@@]2(O)C(O)=C3C(=O)c4c(O)cccc4[C@@](C)(O)[C@H]3C[C@@H]12 [TETRACYCLINE] | 0.25 µg/mL (≈ 0.563 µM) | 0.25 µg/mL (≈ 0.563 µM) | 0.25 µg/mL (≈ 0.563 µM) | 0.25 µg/mL (≈ 0.563 µM) | 0.25 µg/mL (≈ 0.563 µM) | 0.25 µg/mL (≈ 0.563 µM) | 0.25 µg/mL (≈ 0.563 µM) | 0.25 µg/mL (≈ 0.563 µM) | 0.25 µg/mL (≈ 0.563 µM) | 0.25 µg/mL (≈ 0.563 µM) | 0.25 µg/mL (≈ 0.563 µM) | ≤ 0.06 µg/mL | ≤ 0.06 µg/mL | ≤ 0.06 µg/mL | 0.25 µg/mL (≈ 0.563 µM) | 0.25 µg/mL (≈ 0.563 µM) | 0.25 µg/mL (≈ 0.563 µM) | 0.25 µg/mL (≈ 0.563 µM)
C[C@H]1COc2c(N3CCN(C)CC3)c(F)cc3c(=O)c(C(=O)O)cn1c23.C[C@H]1COc2c(N3CCN(C)CC3)c(F)cc3c(=O)c(C(=O)O)cn1c23.O [LEVOFLOXACIN] | 0.5 µg/mL | 0.5 µg/mL | 0.5 µg/mL | 0.5 µg/mL | 0.5 µg/mL | 0.25 µg/mL | 0.25 µg/mL | 0.25 µg/mL | 0.25 µg/mL | 0.5 µg/mL | 0.125 µg/mL | 0.25 µg/mL | 0.25 µg/mL | 0.25 µg/mL | 0.5 µg/mL | 0.25 µg/mL | 0.25 µg/mL | 0.25 µg/mL
C=C[C@]1(C)C[C@@H](OC(=O)CS[C@@H]2C[C@H]3CC[C@@H](C2)N3C)[C@]2(C)[C@H](C)CC[C@]3(CCC(=O)[C@H]32)[C@@H](C)[C@@H]1O [RETAPAMULIN] | ≤ 0.06 µg/mL | 0.25 µg/mL (≈ 0.483 µM) | 0.5 µg/mL (≈ 0.966 µM) | 0.25 µg/mL (≈ 0.483 µM) | 0.25 µg/mL (≈ 0.483 µM) | 1 µg/mL (≈ 1.93 µM) | 1 µg/mL (≈ 1.93 µM) | 4 µg/mL (≈ 7.73 µM) | 4 µg/mL (≈ 7.73 µM) | 0.125 µg/mL (≈ 0.241 µM) | 0.25 µg/mL (≈ 0.483 µM) | 8 µg/mL (≈ 15.5 µM) | 8 µg/mL (≈ 15.5 µM) | 2 µg/mL (≈ 3.86 µM) | 0.25 µg/mL (≈ 0.483 µM) | 0.25 µg/mL (≈ 0.483 µM) | 0.25 µg/mL (≈ 0.483 µM) | 0.25 µg/mL (≈ 0.483 µM)
O=C(N[C@H](CO)[C@H](O)c1ccc([N+](=O)[O-])cc1)C(Cl)Cl [CHLORAMPHENICOL] | 4 µg/mL (≈ 12.4 µM) | 4 µg/mL (≈ 12.4 µM) | 8 µg/mL (≈ 24.8 µM) | 4 µg/mL (≈ 12.4 µM) | 8 µg/mL (≈ 24.8 µM) | 8 µg/mL (≈ 24.8 µM) | 8 µg/mL (≈ 24.8 µM) | 8 µg/mL (≈ 24.8 µM) | 4 µg/mL (≈ 12.4 µM) | 8 µg/mL (≈ 24.8 µM) | 8 µg/mL (≈ 24.8 µM) | 8 µg/mL (≈ 24.8 µM) | 4 µg/mL (≈ 12.4 µM) | 4 µg/mL (≈ 12.4 µM) | 8 µg/mL (≈ 24.8 µM) | 8 µg/mL (≈ 24.8 µM) | 8 µg/mL (≈ 24.8 µM) | 8 µg/mL (≈ 24.8 µM)
C/C(=C\C(=O)OCCCCCCCCC(=O)O)C[C@@H]1OC[C@H](C[C@@H]2O[C@H]2[C@@H](C)[C@H](C)O)[C@@H](O)[C@H]1O [MUPIROCIN] | 0.06 µg/mL (≈ 0.12 µM) | 0.06 µg/mL (≈ 0.12 µM) | 0.06 µg/mL (≈ 0.12 µM) | 0.06 µg/mL (≈ 0.12 µM) | 0.06 µg/mL (≈ 0.12 µM) | 0.06 µg/mL (≈ 0.12 µM) | 0.06 µg/mL (≈ 0.12 µM) | 0.06 µg/mL (≈ 0.12 µM) | 0.06 µg/mL (≈ 0.12 µM) | 0.06 µg/mL (≈ 0.12 µM) | 0.06 µg/mL (≈ 0.12 µM) | – | – | – | – | – | – | –
